In one series the test system is MDA-MB-468. Nature of the series: Induction of cell cycle arrest in human MDA-MB-468 cells assessed as increase in sub-2n cell population measured upto 5000 nM measured for 7 to 10 days by propidium iodide staining based flow cytometric analysis. It is filed as functional. To be noted: time 7-10 day. (In general: Flow cytometry measures light scatter and fluorescence of single cells or particles in a stream.)

Series [1] deals with Apoptosis regulator BAX (Homo sapiens) (UniProt Q07812). Kind of series: In vivo inhibition of PRMT5 in human Z138 cells xenografted in mouse assessed as increase in BAX expression at 100 mg/kg, po BID measured for 7 days. The class given is functional, organism-based. The settings on record: Z-138, time 7.0 day. (Xenograft models place foreign cells or tissue in a host animal.)
Chain of Apoptosis regulator BAX (Homo sapiens) (Q07812 whole entry): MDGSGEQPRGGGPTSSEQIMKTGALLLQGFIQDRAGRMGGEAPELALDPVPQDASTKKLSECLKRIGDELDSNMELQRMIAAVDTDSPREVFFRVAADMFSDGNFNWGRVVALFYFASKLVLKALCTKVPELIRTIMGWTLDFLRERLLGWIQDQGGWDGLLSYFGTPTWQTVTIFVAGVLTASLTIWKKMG

Series [2] has as its system Z-138. Kind of series: In vivo inhibition of PRMT5 in human Z138 cells xenografted in mouse assessed as increase in SESN1 expression at 100 mg/kg, po BID measured for 7 days. The class given is functional, organism-based. To be noted: time 7.0 day.
For series [3], the system named is Z-138. Kind of series: In vivo inhibition of PRMT5 in human Z138 cells xenografted in mouse assessed as increase in PHLDA3 expression at 100 mg/kg, po BID measured for 7 days. The class given is functional, organism-based. The settings on record: time 7.0 day.
Series [4] is described as follows: Toxicity in mouse assessed as body weight loss at 25 mg/kg, po pretreated for 21 days followed by treatment holiday for 10 days and further compound treatment for 2 weeks starting from day 32 followed by 1 week treatment holiday. The class given is organism-based. The settings on record: in vivo, 504 h, time 21 day.
Another series deals with D283 Med. Kind of series: Antiproliferative activity against human D283 Med cells assessed as cell growth inhibition incubated for 10 days. It is filed as functional. The settings on record: 240 h, time 10 day. In outline: (§1)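 Outsourced panel run in 384-well plates. Cells were grown in RPMI-1640/10% FBS or a special medium at 37°C, 5% CO2. Compound was added 24 h after seeding as a 10-point, 3.16-fold series in 0.1% DMSO. Medium was refreshed and cells re-dosed at 168 h, with a time-zero plate kept. At 240 h cells were fixed, nuclei stained and imaged. gIC50 is growth midway between untreated and time zero, from a 4-parameter fit.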

A further series relates to SW837. Kind of series: Antiproliferative activity against human SW837 cells assessed as cell growth inhibition incubated for 10 days. The class given is functional. To be noted: SW837, 240 h, time 10 day.
A further series concerns RPMI-8226. Kind of series: Antiproliferative activity against human RPMI-8226 cells assessed as cell growth inhibition incubated for 10 days. The class given is functional. To be noted: RPMI-8226, 240 h, time 10 day.
For the next series, the system named is ChaGo-K-1. Nature of the series: Antiproliferative activity against human ChaGo-K-1 cells assessed as cell growth inhibition incubated for 10 days. The class given is functional. The settings on record: ChaGo-K-1, 240 h, time 10 day. In outline: as §1
For the next series, the system named is HOS. Kind of series: Antiproliferative activity against human HOS cells assessed as cell growth inhibition incubated for 10 days. It is filed as functional. The settings on record: 240 h, time 10 day. Summed up:
as §1

The next series deals with Caov-3 cell line. Kind of series: Antiproliferative activity against human Caov-3 cell line assessed as cell growth inhibition incubated for 10 days. It is filed as functional. The settings on record: Caov-3, 240 h, time 10 day. Summed up:
as §1

In another series the test system is SJRH30. Kind of series: Antiproliferative activity against human SJRH30 cells assessed as cell growth inhibition incubated for 10 days. It is filed as functional. The settings on record: SJRH30, 240 h, time 10 day.
A further series has as its system HPAF-II. Kind of series: Antiproliferative activity against human HPAF-II cells assessed as cell growth inhibition incubated for 10 days. It is filed as functional. To be noted: 240 h, time 10 day. In outline: as §1
In a further series the test system is HCT-8. Kind of series: Antiproliferative activity against human HCT-8 cells assessed as cell growth inhibition incubated for 10 days. The class given is functional. To be noted: HCT-8, 240 h, time 10 day. In outline: as §1
Another series deals with DBTRG-05MG. Kind of series: Antiproliferative activity against human DBTRG-05MG cells assessed as cell growth inhibition incubated for 10 days. The class given is functional. To be noted: 240 h, time 10 day. Summed up:
as §1

The test system of a further series is COLO 320. Kind of series: Antiproliferative activity against human COLO 320 cells assessed as cell growth inhibition incubated for 10 days. The class given is functional. The settings on record: COLO 320, 240 h, time 10 day. Summed up:
(§2)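 Cells kept in RPMI-1640 with 10% FBS, 2 mM L-alanyl-L-glutamine and 1 mM Na pyruvate (or a special medium) at 37°C, 5% CO2. Compound added 24 h after seeding, 10 concentrations in 3.16-fold dilution, 0.1% DMSO final. Medium replaced and cells re-dosed at 168 h; 240 h incubation. Nuclei fixed, dye-stained and imaged. gIC50 = growth midway between untreated and time-zero cell counts, from a 4-parameter fit.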

For the next series, the system named is A 172. Nature of the series: Antiproliferative activity against human A-172 cells assessed as cell growth inhibition incubated for 6 days by celltiter-glo assay. To be noted: A 172, 144 h, time 6 day. The class given is functional.
In another series the test system is CHL-1. Nature of the series: Antiproliferative activity against human CHL-1 cells assessed as cell growth inhibition incubated for 10 days. The class given is functional. The settings on record: CHL-1, 240 h, time 10 day. Summed up:
as §2

Another series has as its system BJAB. Nature of the series: Antiproliferative activity against human BJAB cells assessed as cell growth inhibition incubated for 6 days by celltiter-glo assay. It is filed as functional. To be noted: 144 h, time 6 day. (ATP-based viability assays read luminescence as a measure of living cells.)
A further series deals with U-266. Nature of the series: Antiproliferative activity against human U266B1 cells assessed as cell growth inhibition incubated for 10 days. The class given is functional. To be noted: U-266, 240 h, time 10 day.
Another series deals with SK-LMS-1. Nature of the series: Antiproliferative activity against human SK-LMS-1 cells assessed as cell growth inhibition incubated for 10 days. The class given is functional. To be noted: SK-LMS-1, 240 h, time 10 day.
The subject of another series is SW684. Kind of series: Antiproliferative activity against human SW684 cells assessed as cell growth inhibition incubated for 10 days. The class given is functional. To be noted: SW684, 240 h, time 10 day.
A further series deals with SCC-4. Nature of the series: Antiproliferative activity against human SCC-4 cells assessed as cell growth inhibition incubated for 10 days. The class given is functional. The settings on record: SCC-4, 240 h, time 10 day.
The next series concerns CRO-AP2. Kind of series: Antiproliferative activity against human CRO-AP2 cells assessed as cell growth inhibition incubated for 10 days. It is filed as functional. To be noted: CRO-AP2, 240 h, time 10 day. In outline:
as §1

The test system of a further series is HMCB cell line. Nature of the series: Antiproliferative activity against human HMCB cell line assessed as cell growth inhibition incubated for 10 days. It is filed as functional. To be noted: 240 h, time 10 day. In outline: as §1
Another series has as its system U-2940. Nature of the series: Antiproliferative activity against human U-2940 cells assessed as reduction in cell viability. It is filed as functional, cell-based.
For the next series, the system named is DMS-273. Nature of the series: Antiproliferative activity against human DMS-273 cells assessed as cell growth inhibition incubated for 10 days. The class given is functional. To be noted: DMS-273, 240 h, time 10 day. In outline:
as §1

The subject of a further series is Malme-3M. Kind of series: Antiproliferative activity against human Malme-3M cells assessed as cell growth inhibition incubated for 10 days. To be noted: 240 h, time 10 day. It is filed as functional.
The next series has as its system BPH-1. Nature of the series: Antiproliferative activity against human BPH-1 cells assessed as cell growth inhibition incubated for 10 days. The class given is functional. To be noted: BPH-1, 240 h, time 10 day. Summed up:
as §2

A further series has as its system DLD-1. Kind of series: Antiproliferative activity against human DLD-1 cells assessed as cell growth inhibition incubated for 10 days. The class given is functional. The settings on record: DLD-1, 240 h, time 10 day. In outline:
as §1

The test system of a further series is RD. Nature of the series: Antiproliferative activity against human RD cells assessed as cell growth inhibition incubated for 10 days. The class given is functional. To be noted: 240 h, time 10 day.
The test system of another series is A673. Nature of the series: Antiproliferative activity against human A673 cells assessed as cell growth inhibition incubated for 10 days. It is filed as functional. To be noted: A673, 240 h, time 10 day. In outline:
as §2

The subject of another series is SK-NEP-1. Kind of series: Antiproliferative activity against human SK-NEP-1 cells assessed as cell growth inhibition incubated for 10 days. The class given is functional. To be noted: SK-NEP-1, 240 h, time 10 day.
The nature of series [5]: Antiproliferative activity against human HLF cells assessed as cell growth inhibition incubated for 10 days. The settings on record: 240 h, time 10 day. It is filed as functional. In outline: as §1
The subject of the next series is SJSA-1. Kind of series: Antiproliferative activity against human SJSA-1 cells assessed as cell growth inhibition incubated for 10 days. It is filed as functional. To be noted: SJSA-1, 240 h, time 10 day.
Another series concerns SNU-16. Kind of series: Antiproliferative activity against human SNU-16 cells assessed as cell growth inhibition incubated for 10 days. It is filed as functional. The settings on record: SNU-16, 240 h, time 10 day.

Active and inactive are the calls of the source. The calls are words filed in the database; no cut-off is given here.

On to `CC(=O)N1CCC(Nc2cc(C(=O)NC[C@H](O)CN3CCc4ccccc4C3)ncn2)CC1` [PEMRAMETOSTAT], for which the result in the series with MDA-MB-468 was Active. In addition, the inhibition result (in series [1]; with Z-138 [2]; in the series on Z-138 [3]) was “Active” throughout. In [4], the Activity entry is recorded as “Non-Toxic”.
As for `O=C(NC[C@H](O)CN1CCc2ccccc2C1)c1ccnc(NC2CCC2)c1`, the GI50 (as a rule, the concentration at which growth is held to half of that of the control) is 23.5 nM in the series with D283 Med; 102 nM in the series on SW837; 58.4 nM in the series on RPMI-8226; 1190 nM with ChaGo-K-1; 223 nM in the series with HOS; 298 nM in the series with Caov-3 cell line. Besides, the concentration for 50% growth inhibition (GI50) came out at 472 nM in the series with SJRH30; 154 nM with HPAF-II; 430 nM in the series with HCT-8; 156 nM with DBTRG-05MG; 80.3 nM in the series on COLO 320; 590 nM with A 172. The GI50 with CHL-1 was 247 nM; in the series with BJAB, 3100 nM; in the series on U-266, 78.5 nM; in the series with SK-LMS-1, 113 nM; in the series with SW684, 1170 nM; with SCC-4 it was 286 nM. Moreover, the GI50 with CRO-AP2 was determined as 250 nM; in the series on HMCB cell line, 666 nM; with DMS-273, 298 nM; in the series on Malme-3M it was 265 nM; in the series with BPH-1, 718 nM; in the series with DLD-1, 134 nM. Also, the 50% growth inhibitory concentration (GI50) in the series with RD turned out to be 639 nM; in the series with A673, 119 nM; in the series with SK-NEP-1, 264 nM; in series [5], 87.7 nM; in the series with SJSA-1, 773 nM; with SNU-16, 34.4 nM. In the series on U-2940, the outcome was Active.

Values taken from ChEMBL document CHEMBL5653630, “Activation of the p53-MDM4 regulatory axis defines the anti-tumour response to PRMT5 inhibition through its role in regulating cellular splicing” (Sci Rep, 2018).
